We go through 1 molecule from ChEMBL document CHEMBL1144710, “epigenetic multiple ligands: mixed histone/protein methyltransferase, acetyltransferase, and class III deacetylase (sirtuin) inhibitors” (J Med Chem, 2008).

Experiment [1] addresses T1, NAD-dependent protein deacetylase sirtuin-2 (Homo sapiens) (UniProt Q8IXJ6).
T1 sequence (whole entry): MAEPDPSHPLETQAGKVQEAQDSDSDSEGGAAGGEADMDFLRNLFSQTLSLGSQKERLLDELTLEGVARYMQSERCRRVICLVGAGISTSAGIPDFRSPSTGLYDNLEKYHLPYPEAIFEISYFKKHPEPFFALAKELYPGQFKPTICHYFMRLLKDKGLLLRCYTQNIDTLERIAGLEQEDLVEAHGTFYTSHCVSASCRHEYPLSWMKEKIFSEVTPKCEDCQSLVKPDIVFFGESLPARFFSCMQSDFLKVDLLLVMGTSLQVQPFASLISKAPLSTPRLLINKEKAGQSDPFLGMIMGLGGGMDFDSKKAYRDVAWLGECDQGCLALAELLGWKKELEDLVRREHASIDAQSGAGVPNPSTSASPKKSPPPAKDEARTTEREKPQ
Briefly: Inhibition of human SIRT2 at 25 uM. The method in brief:
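Fluorescent two-stage assay. SIRT1 (1 U/well) or SIRT2 (5 U/well) with Fluor de Lys-SIRT1/2 substrate, NAD+ and compound at 25 µM, 37 °C for 2 h. Developer II containing nicotinamide then stopped the reaction and generated signal, read at ex 360/em 460 nm.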

Experiment [2] has as its system U-937. Briefly: Inhibition of human p300/CBP in U937 cells at 50 uM assessed as histone H3 acetylation. In kind it is cell-based. The method in brief:
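Source was U937 nuclear extract (10 µg per assay) as p300/CBP HAT, with histone H3 substrate and compound at 50 µM or DMSO control for 90 min. Acetyl-H3 detected by indirect ELISA, quantified against acetylated H3 peptide standard curves, […].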

Experiment [3] addresses Protein arginine N-methyltransferase 1 (Homo sapiens) (UniProt Q99873). Description: Inhibition of human recombinant PRMT1 assessed as nuclear ribonucleoprotein Npl3p methylation at 100 uM. In outline:
(§1)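 Recombinant enzymes (0.2 µg) with substrate (0.5 µg: Npl3p for PRMT1, PABP1 for CARM1, histone H3 for SET7), 0.5 µM [3H]AdoMet and 100 µM compound in PBS pH 7.4 with 3.3% v/v DMSO, 90 min at 30 °C. Products separated by 10% SDS-PAGE, transferred to PVDF, detected by fluorography on film overnight.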

For experiment [4], the target named is T2, Histone-lysine N-methyltransferase SETD7 (Homo sapiens) (UniProt Q8WTS6).
T2 sequence (whole entry): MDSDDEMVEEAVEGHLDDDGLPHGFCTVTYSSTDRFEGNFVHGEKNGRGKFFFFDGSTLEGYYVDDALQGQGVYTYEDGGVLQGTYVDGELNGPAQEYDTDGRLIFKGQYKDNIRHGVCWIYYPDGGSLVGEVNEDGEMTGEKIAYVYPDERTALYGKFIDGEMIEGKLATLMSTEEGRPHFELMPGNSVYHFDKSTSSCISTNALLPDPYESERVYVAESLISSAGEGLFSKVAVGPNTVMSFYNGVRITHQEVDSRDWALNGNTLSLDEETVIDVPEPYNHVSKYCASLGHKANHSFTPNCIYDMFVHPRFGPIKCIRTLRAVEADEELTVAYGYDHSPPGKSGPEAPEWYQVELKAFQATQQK
Briefly: Inhibition of human recombinant SET7 assessed as histone H3 protein methylation at 100 uM. In outline:
as §1

The test system of experiment [5] is U-937. Briefly: Cell cycle arrest in human U937 cells assessed as accumulation at S phase at 25 uM after 30 hrs. Type of experiment: functional, cell-based. In outline:
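U937 cells in RPMI with 10% fetal calf serum, HEPES and glutamine, kept at 200000 cells/mL; treated at 25 µM for 30 h, then the distribution across cell cycle phases was analysed.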

The source made the active and inactive calls. The rule behind the calls is not given here.

Sequence of Protein arginine N-methyltransferase 1 (Homo sapiens) (Q99873 whole entry, looked up): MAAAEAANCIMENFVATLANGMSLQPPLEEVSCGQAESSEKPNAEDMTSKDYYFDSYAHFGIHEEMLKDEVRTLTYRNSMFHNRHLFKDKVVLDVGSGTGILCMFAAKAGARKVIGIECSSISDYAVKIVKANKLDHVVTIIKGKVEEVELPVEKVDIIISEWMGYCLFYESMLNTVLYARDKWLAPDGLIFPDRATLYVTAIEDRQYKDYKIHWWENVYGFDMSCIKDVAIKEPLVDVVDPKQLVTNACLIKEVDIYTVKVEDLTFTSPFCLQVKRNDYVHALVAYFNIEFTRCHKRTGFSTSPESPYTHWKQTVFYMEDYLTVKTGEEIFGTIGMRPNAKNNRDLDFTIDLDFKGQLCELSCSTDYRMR

Turning to `O=C1/C(=C/c2cc(Br)c(O)c(Br)c2)COC/C1=C\c1cc(Br)c(O)c(Br)c1`, the inhibition (commonly how much of the control response was suppressed) in experiment [1] was 67%; in the experiment with U-937 [2], 61%. Also, the outcome (in experiment [3]; in experiment [4]; with U-937 [5]) was Active.
